Assay results: ChEMBL document CHEMBL2331093, “Synthesis and biological evaluation of novel propargyl amines as potential fluorine-18 labeled radioligands for detection of MAO-B activity” (Bioorg Med Chem, 2013); call rule not given here

How the values were obtained:
[1] = Drug uptake in cynomolgus monkey cerebellum at 168 MBq, iv by PET imaging; type: ADME, organism-based, Macaca fascicularis; conditions: in vivo
How it was run: (§1)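 PET brain imaging in a cynomolgus monkey after injection of the fluorine-18 labeled radioligand; regional radioactivity uptake expressed as %SUV over time post injection.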

[2] = Drug uptake in human hippocampus at 4 MBq/200 ml after 90 mins by in vitro autoradiography in presence of MAO-B inhibitor L-deprenyl; type: ADME, tissue-based; conditions: 1.5 h
How it was run: (§2)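 In vitro autoradiography with the fluorine-18 labeled radioligand on human postmortem brain tissue sections.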

Plasma [3] = test: Metabolic stability in cynomolgus monkey plasma assessed as metabolite M3 retention time at 168 MBq, iv by HPLC analysis; type: ADME, organism-based, Macaca fascicularis; conditions: in vivo
[4] = Metabolic stability in cynomolgus monkey plasma assessed as parent compound at 168 MBq, iv after 120 mins by HPLC analysis; type: ADME, organism-based, Macaca fascicularis; conditions: read-out: Stability
[5] = Drug uptake in human hippocampus at 4 MBq/200 ml after 90 mins by in vitro autoradiography in presence of MAO-A ligand pirlindole; type: ADME, tissue-based; conditions: 1.5 h; how it was run: as §2
Thalamus = test: Drug uptake in cynomolgus monkey thalamus at 168 MBq, iv by PET imaging; type: ADME, organism-based, Macaca fascicularis; conditions: in vivo; how it was run: as §1
[6] = Drug uptake in cynomolgus monkey striatum at 168 MBq, iv by PET imaging; type: ADME, organism-based, Macaca fascicularis; conditions: in vivo; how it was run: as §1
[7] = Drug uptake in human caudate nucleus at 4 MBq/200 ml after 90 mins by in vitro autoradiography in presence of MAO-A ligand pirlindole; type: ADME, tissue-based; conditions: 1.5 h; how it was run: as §2
[8] = Drug uptake in human putamen at 4 MBq/200 ml after 90 mins by in vitro autoradiography in presence of MAO-B inhibitor rasagiline; type: ADME, tissue-based; conditions: 1.5 h; how it was run: as §2
[9] = Drug uptake in human putamen at 4 MBq/200 ml after 90 mins by in vitro autoradiography in presence of MAO-A ligand pirlindole; type: ADME, tissue-based; conditions: 1.5 h; how it was run: as §2
[10] = Drug uptake in human hippocampus at 4 MBq/200 ml after 90 mins by in vitro autoradiography in presence of MAO-B inhibitor rasagiline; type: ADME, tissue-based; conditions: 1.5 h; how it was run: as §2
[11] = Metabolic stability in cynomolgus monkey plasma assessed as parent compound at 168 MBq, iv after 45 mins by HPLC analysis; type: ADME, organism-based, Macaca fascicularis; conditions: read-out: Stability
Plasma [12] = test: Metabolic stability in cynomolgus monkey plasma assessed as metabolite M2 retention time at 168 MBq, iv by HPLC analysis; type: ADME, organism-based, Macaca fascicularis; conditions: in vivo
[13] = Drug uptake in human hippocampus at 4 MBq/200 ml after 90 mins by in vitro autoradiography; type: ADME, tissue-based; conditions: 1.5 h; how it was run: as §2
[14] = Drug uptake in human thalamus at 4 MBq/200 ml after 90 mins by in vitro autoradiography in presence of MAO-B inhibitor rasagiline; type: ADME, tissue-based; conditions: 1.5 h; how it was run: as §2
[15] = Drug uptake in human thalamus at 4 MBq/200 ml after 90 mins by in vitro autoradiography in presence of MAO-A ligand pirlindole; type: ADME, tissue-based; conditions: 1.5 h; how it was run: as §2
[16] = Drug uptake in human caudate nucleus at 4 MBq/200 ml after 90 mins by in vitro autoradiography in presence of MAO-B inhibitor L-deprenyl; type: ADME, tissue-based; conditions: 1.5 h; how it was run: as §2
Plasma [17] = test: Metabolic stability in cynomolgus monkey plasma assessed as metabolite M1 retention time at 168 MBq, iv by HPLC analysis; type: ADME, organism-based, Macaca fascicularis; conditions: in vivo
Plasma [18] = test: Metabolic stability in cynomolgus monkey plasma assessed as metabolite M5 retention time at 168 MBq, iv by HPLC analysis; type: ADME, organism-based, Macaca fascicularis; conditions: in vivo
[19] = Drug uptake in human caudate nucleus at 4 MBq/200 ml after 90 mins by in vitro autoradiography; type: ADME, tissue-based; conditions: 1.5 h; how it was run: as §2
[20] = Drug uptake in human caudate nucleus at 4 MBq/200 ml after 90 mins by in vitro autoradiography in presence of MAO-B inhibitor rasagiline; type: ADME, tissue-based; conditions: 1.5 h; how it was run: as §2
Plasma [21] = test: Metabolic stability in cynomolgus monkey plasma assessed as metabolite M4 retention time at 168 MBq, iv by HPLC analysis; type: ADME, organism-based, Macaca fascicularis; conditions: in vivo
[22] = Drug uptake in human putamen at 4 MBq/200 ml after 90 mins by in vitro autoradiography in presence of MAO-B inhibitor L-deprenyl; type: ADME, tissue-based; conditions: 1.5 h; how it was run: as §2
[23] = Drug uptake in human thalamus at 4 MBq/200 ml after 90 mins by in vitro autoradiography in presence of MAO-B inhibitor L-deprenyl; type: ADME, tissue-based; conditions: 1.5 h; how it was run: as §2
Brain = test: Drug uptake in cynomolgus monkey brain at 168 MBq, iv by PET imaging; type: ADME, organism-based, Macaca fascicularis; conditions: in vivo; how it was run: as §1
[24] = Drug uptake in human thalamus at 4 MBq/200 ml after 90 mins by in vitro autoradiography; type: ADME, tissue-based; conditions: 1.5 h; how it was run: as §2
[25] = Drug uptake in cynomolgus monkey cortex at 168 MBq, iv by PET imaging; type: ADME, organism-based, Macaca fascicularis; conditions: in vivo; how it was run: as §1
[26] = Drug uptake in human putamen at 4 MBq/200 ml after 90 mins by in vitro autoradiography; type: ADME, tissue-based; conditions: 1.5 h; how it was run: as §2
[27] = Drug uptake in human basal ganglia at 4 MBq/200 ml after 90 mins by in vitro autoradiography in presence of MAO-B inhibitor rasagiline; type: ADME; conditions: 1.5 h; how it was run: as §2
Cortex [28] = test: Drug uptake in human cortex at 4 MBq/200 ml after 90 mins by in vitro autoradiography in presence of MAO-A ligand pirlindole; type: ADME, tissue-based; conditions: 1.5 h; how it was run: as §2
Cortex [29] = test: Drug uptake in human cortex at 4 MBq/200 ml after 90 mins by in vitro autoradiography in presence of MAO-B inhibitor rasagiline; type: ADME, tissue-based; conditions: 1.5 h; how it was run: as §2
Cortex [30] = test: Drug uptake in human cortex at 4 MBq/200 ml after 90 mins by in vitro autoradiography in presence of MAO-B inhibitor L-deprenyl; type: ADME, tissue-based; conditions: 1.5 h; how it was run: as §2
[31] = Drug uptake in human basal ganglia at 4 MBq/200 ml after 90 mins by in vitro autoradiography in presence of MAO-B inhibitor L-deprenyl; type: ADME; conditions: 1.5 h; how it was run: as §2
[32] = Drug uptake in human basal ganglia at 4 MBq/200 ml after 90 mins by in vitro autoradiography in presence of MAO-A ligand pirlindole; type: ADME; conditions: 1.5 h; how it was run: as §2
Cortex [33] = test: Drug uptake in human cortex at 4 MBq/200 ml after 90 mins by in vitro autoradiography; type: ADME, tissue-based; conditions: 1.5 h; how it was run: as §2
[34] = Drug uptake in human basal ganglia at 4 MBq/200 ml after 90 mins by in vitro autoradiography; type: ADME; conditions: 1.5 h; how it was run: as §2
[35] = Stability of the compound in PBS buffer at pH 7.4 up to 150 mins; type: physicochemical; conditions: pH 7.4, 2.5 h
[36] = biological target: T1, Amine oxidase [flavin-containing] B (Homo sapiens, UniProt P27338); test: Inhibition of recombinant human MAO-B assessed as inhibition of kynuramine oxidation by spectrophotometry
T1 sequence (P27338 whole entry): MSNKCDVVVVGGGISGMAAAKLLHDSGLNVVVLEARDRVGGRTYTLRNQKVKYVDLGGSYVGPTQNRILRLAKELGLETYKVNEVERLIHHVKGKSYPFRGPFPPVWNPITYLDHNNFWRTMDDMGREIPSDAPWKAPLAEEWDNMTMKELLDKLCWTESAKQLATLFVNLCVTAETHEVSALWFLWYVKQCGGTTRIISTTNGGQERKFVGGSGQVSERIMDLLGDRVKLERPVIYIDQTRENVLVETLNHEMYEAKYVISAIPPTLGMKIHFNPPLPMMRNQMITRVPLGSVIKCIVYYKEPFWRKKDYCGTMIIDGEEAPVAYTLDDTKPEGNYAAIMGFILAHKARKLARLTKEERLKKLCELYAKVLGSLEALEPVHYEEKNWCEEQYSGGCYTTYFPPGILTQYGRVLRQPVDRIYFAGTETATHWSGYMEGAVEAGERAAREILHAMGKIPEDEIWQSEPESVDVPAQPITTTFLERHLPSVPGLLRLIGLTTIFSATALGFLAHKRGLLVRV

[37] = biological target: T2, Amine oxidase [flavin-containing] A (Homo sapiens, UniProt P21397); test: Inhibition of recombinant human MAO-A assessed as inhibition of kynuramine oxidation by spectrophotometry
T2 sequence (P21397 whole entry): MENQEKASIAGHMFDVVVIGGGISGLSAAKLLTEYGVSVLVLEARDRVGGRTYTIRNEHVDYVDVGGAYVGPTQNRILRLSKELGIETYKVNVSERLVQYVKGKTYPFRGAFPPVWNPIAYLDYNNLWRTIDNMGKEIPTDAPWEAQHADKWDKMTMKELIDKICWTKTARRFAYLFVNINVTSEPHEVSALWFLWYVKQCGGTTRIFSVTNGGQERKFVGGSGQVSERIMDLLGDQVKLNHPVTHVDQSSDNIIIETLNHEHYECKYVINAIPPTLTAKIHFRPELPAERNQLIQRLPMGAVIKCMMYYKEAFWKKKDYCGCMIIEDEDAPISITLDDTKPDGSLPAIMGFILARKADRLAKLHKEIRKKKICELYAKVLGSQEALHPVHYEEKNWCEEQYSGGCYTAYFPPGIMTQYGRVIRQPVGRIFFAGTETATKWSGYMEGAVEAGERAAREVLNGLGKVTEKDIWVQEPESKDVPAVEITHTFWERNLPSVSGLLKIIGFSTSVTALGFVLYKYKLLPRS

C#CCN(C)[C@H](C[18F])CC(C)C
Drug uptake [1]: Not Active | Drug uptake [2]: Not Active | Retention_time (Plasma [3]): 3.7 min | remaining at 2 h [4]: 12% | Drug uptake [5]: Active | Drug uptake (Thalamus): Active | Drug uptake [6]: Active | Drug uptake [7]: Active | Drug uptake [8]: Not Active | Drug uptake [9]: Active | Drug uptake [10]: Not Active | remaining at 0.75 h [11]: 20% | Retention_time (Plasma [12]): 3.4 min | Drug uptake [13]: Active | Drug uptake [14]: Not Active | Drug uptake [15]: Active | Drug uptake [16]: Not Active | Retention_time (Plasma [17]): 2 min | Retention_time (Plasma [18]): 6.2 min | Drug uptake [19]: Active | Drug uptake [20]: Not Active | Retention_time (Plasma [21]): 4.2 min | Drug uptake [22]: Not Active | Drug uptake [23]: Not Active | SUV (Brain): 250% | Drug uptake [24]: Active | Drug uptake [25]: Not Active | Drug uptake [26]: Active

C#CCN(C)[C@H](C[18F])Cc1ccco1
Drug uptake [27]: Not Active | Drug uptake [2]: Not Active | Drug uptake (Cortex [28]): Active | Drug uptake [5]: Active | Drug uptake (Cortex [29]): Not Active | Drug uptake (Cortex [30]): Not Active | Drug uptake [10]: Not Active | Drug uptake [13]: Active | Drug uptake [14]: Not Active | Drug uptake [15]: Active | Drug uptake [31]: Not Active | Drug uptake [32]: Active | Drug uptake (Cortex [33]): Active | Drug uptake [34]: Active | Drug uptake [23]: Not Active | Drug uptake [24]: Active

C#CCN(C)[C@H](C[19F])Cc1ccco1
Stability [35]: Stable

C#CCN(C)[C@H](C[19F])CC(C)C
Stability [35]: Stable

C#CCN(C)[C@H](CF)CC(C)C
IC50 [36]: 132 nM | IC50 [37]: > 2000 nM

C#CCN(C)[C@H](CF)CC(=C)C
IC50 [36]: 664 nM | IC50 [37]: > 2000 nM

C#CCN(C)[C@H](CF)Cc1ccco1
IC50 [36]: 208 nM | IC50 [37]: > 2000 nM
